High-throughput results as filed in PubChem.
HTRA1 inhibitor = HTRA1 (human) protease inhibition; recombinant HTRA1, FP-rhodamine activity-based probe, fluorescence polarization; inhibition, % at 5.96 µM; Q92743; 340,000 compounds, 0.5% hits; in the data active = inhibition above about 36%;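 also: 0% = enzyme with DMSO and 100% = wells lacking enzyme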
Target sequence (Q92743 whole entry, looked up): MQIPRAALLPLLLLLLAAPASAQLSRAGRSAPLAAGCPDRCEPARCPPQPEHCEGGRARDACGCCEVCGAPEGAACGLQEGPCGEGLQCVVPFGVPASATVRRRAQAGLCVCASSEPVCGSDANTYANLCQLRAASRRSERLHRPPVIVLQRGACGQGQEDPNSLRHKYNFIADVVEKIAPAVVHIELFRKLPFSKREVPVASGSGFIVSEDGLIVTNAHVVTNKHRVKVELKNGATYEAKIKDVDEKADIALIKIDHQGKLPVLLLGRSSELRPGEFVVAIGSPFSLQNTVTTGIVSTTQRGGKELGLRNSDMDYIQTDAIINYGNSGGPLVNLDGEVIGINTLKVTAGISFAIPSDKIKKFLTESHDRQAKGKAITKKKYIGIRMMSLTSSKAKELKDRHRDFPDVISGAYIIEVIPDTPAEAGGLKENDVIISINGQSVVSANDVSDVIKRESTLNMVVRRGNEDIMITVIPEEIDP
PRMT1 inh = blocks human protein arginine methyltransferase 1; recombinant PRMT1, activity-based probe fluorescence polarization; inhibition, % at 2.79 µM; 370,000 compounds, 1.3% hits;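 active = inhibition above about 21% made by adding two undisclosed values, limit read from the data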
mABHD4 FP = inhibits mouse alpha/beta hydrolase domain 4. AID 720543. Q8VD66. 370,000 compounds, 0.54% hits. purified mABHD4, FP-Rh probe fluorescence polarization. inhibition, % at 8.92 µM;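 active = inhibition exceeding the mean over every tested compound plus 3 SD, cut at about 30% in these data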;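 also: 0% = plate median of compound wells and 100% = S159A mutant with DMSO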
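system = mouse ABHD4 enzyme, wild type | medium = HEPES pH 7.0, NaCl, Pluronic buffer | also added = FP-Rh probe | incubation = Enzyme–compound pre-incubation 45 min, then probe 60 min, both 25 °C | technique = fluorescence polarization, excitation 525 nm, emission 598 nm, BODIPY TMR filters | controls = S159A mutant high control, sample median low control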
rCAG RNA binder = molecules binding r(CAG) RNA repeats | 370,000 compounds, 1.3% hits | AID 651821 | r(CAG) RNA repeat, TO-PRO-1 dye displacement fluorescence | inhibition, % at 3 µM;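 active = inhibition above the plate cutoff, the mean of all test compounds on that plate plus 3 SD, cut at about 35% in these data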;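 also: 0% = DMSO alone and 100% = 100 µM mitoxantrone as full dye displacement; higher means more dye released from RNA so lower well fluorescence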
TCR-CD3 inh = inhibitors of human TCR-CD3 interaction | 360,000 compounds, 0.37% hits | inhibition, % at 9.4 µM | TAMRA-labeled TCR probe fluorescence, biochemical; in the data active = inhibition above about 19%;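 also: recombinant mutant TCR 2C K166C tagged with TAMRA read by polarization; 0% = receptor in buffer alone and 100% = receptor with positive control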
SIAE inh = blocks human sialic acid acetylesterase; SIAE FP-Rh probe binding, fluorescence polarization; inhibition, % at 9.66 µM; 370,000 compounds, 0.69% hits; AID 1053197;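 active = inhibition above a cutoff: mean of compounds within the control limits plus 3 SD of those, cut at about 17% in these data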;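 also: 0% = plate median of compound wells and 100% = probe without SIAE protein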
mABHD4 conf = confirmation of mouse ABHD4 inhibitors; shares compounds with mABHD4 FP; purified mABHD4, FP-Rh probe fluorescence polarization; inhibition, % at 8.92 µM; 1,800 compounds, 55% hits;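 active = mean inhibition across replicates above the hit cutoff set in the primary screen, cut at about 30% in these data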;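 also: 0% = wild-type ABHD4 with DMSO and 100% = catalytically dead S159A mutant with DMSO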
Starred values were filed as active, the others as inactive; i = inactive; x = no result shown. Sampled rows, rich in hits. Any-hit rate of the full collection: about 3.5%.

SMILES | HTRA1 inhibitor | PRMT1 inh | mABHD4 FP | rCAG RNA binder | TCR-CD3 inh | SIAE inh | mABHD4 conf
CCN1C(=O)c2cccc3c(N)ccc(c23)C1=O | 24 | 172* | 33* | i | 12 | 9 | 58*
COC(=O)C1=C(C)N(Cc2cccc(C(F)(F)F)c2)C(=NCc2ccc3c(c2)OCO3)NC1c1ccc(F)cc1 (stereo not drawn) | x | 0 | 44* | 12 | -6 | 3 | 30*
O=C1CS/C(=C\[N+](=O)[O-])N1c1ccccc1 | 6 | 5 | 31* | 18 | 1 | 4 | -1
Cc1ccc2[nH]c3c(NCc4ccccc4)ncnc3c2c1 | x | 2 | 41* | 11 | 1 | 24* | 20
CC1(C)CC(=O)C=C(Nc2ccc(F)c(Cl)c2)C1 | 2 | 0 | 1 | -1 | 7 | -5 | x
Cc1ccc(/C=N/NC(=O)c2cccc(S(=O)(=O)Nc3ccccc3Cl)c2)o1 | -6 | 0 | -10 | 18 | -6 | 5 | x
COc1cccc(/C=C2/SC(=O)N(C)C2=O)c1OCc1ccc(C(=O)O)cc1 | -6 | 3 | -4 | 12 | 2 | 0 | x
C=CCn1c(SCC(N)=O)nnc1-c1ccc(C)cc1 | x | 7 | 6 | 1 | x | 7 | x
Cc1ccc(C2=CCN(C)C(=O)N2c2ccccc2)cc1 | x | -1 | 6 | 4 | x | 4 | x
Cc1cc2c(cc1C)N(C(=O)CSC1=NCCS1)C(C)(C)c1ssc(=S)c1-2 | 30 | 7 | 37* | 5 | 3 | 9 | 14
O=C(Nc1ccccc1F)c1ccc2c(c1)CCN2S(=O)(=O)c1ccccc1 | -32 | -1 | 80* | 0 | 2 | -10 | -21
COc1cccc(CNS(=O)(=O)c2c(C)nc3sccn3c2=O)c1 | 4 | 4 | 65* | 2 | 5 | 0 | -3
Cc1ccc(CN2CCCCC(NC(=O)c3ccccc3C)C2=O)cc1 (stereo not drawn) | x | -2 | -1 | 0 | x | 8 | x
CCC(C)[C@H](NC(=O)[C@H](Cc1ccccc1)NC(=O)OC(C)(C)C)C(=O)NCc1ccccc1Br (stereo partly drawn) | x | 9 | -7 | 8 | x | 0 | x
O=C(NNc1ccccn1)C(=O)NNS(=O)(=O)c1ccc(F)cc1 | 2 | -2 | 36* | 1 | 4 | 7 | 30*
COc1ccc(NC(=O)CSc2ccc3c4c(cccc24)C(=O)c2ccccc2-3)cc1 | 13 | 1 | 3 | 0 | 4 | 7 | x
COc1ccc(C(CCN2CCOCC2)c2c(O)cc(OC)cc2OC)cc1 (stereo not drawn) | -1 | 5 | 3 | -6 | -3 | -4 | x
COc1cccc(-c2nc(NCC3CCCO3)c3ccccc3n2)c1O (stereo not drawn) | 17 | 0 | 33* | 11 | -2 | 9 | 34*
CCCCC1CC(CSc2ncn[nH]2)OC1=O (stereo not drawn) | 2 | 1 | 79* | -1 | 1 | 5 | -13
N#CC1=C(N)Oc2c(ccc3cccnc23)C1c1cccnc1 (stereo not drawn) | 14 | -1 | -5 | 4 | 4 | 5 | x
CC(=O)C1=CCC(c2ccc(C(C)C)cc2)N(S(=O)(=O)c2ccc(C)cc2)C1 (stereo not drawn) | x | 0 | -5 | 4 | -4 | -3 | x
CCN(CC)C(=O)CC[C@H]1CC[C@]2(CCCN(Cc3nccs3)C2)O1 | x | 0 | -2 | 3 | x | 7 | x
O=C(NNc1ccccn1)C(=O)NNS(=O)(=O)c1ccc(Cl)cc1 | 6 | -1 | 58* | 0 | 2 | -2 | 55*
CCC(C)CNC(=O)CSc1nnc(-c2cccnc2)n1C1CCCCC1 (stereo not drawn) | x | 2 | -2 | 0 | x | 7 | x
NC(=Nc1ccc(N)cc1)C(N)=Nc1ccc(N)cc1 | 13 | 6 | 31* | 13 | -6 | 9 | -3
SMILES | HTRA1 inhibitor | PRMT1 inh | mABHD4 FP | rCAG RNA binder | TCR-CD3 inh | SIAE inh | mABHD4 conf
CCCn1c(C)cc(C(=O)COc2ccc(C)nc2[N+](=O)[O-])c1C | -6 | -1 | 0 | 6 | 3 | 3 | x
O=C(Nc1cccc(S(=O)(=O)Nc2ccc(Cl)cc2)c1)c1ccc(Cl)nc1 | -62 | 4 | -96 | 30 | -4 | -88 | x
Cc1csc(=O)n1CCC(=O)OCC(=O)Nc1cc([N+](=O)[O-])ccc1Cl | -8 | 4 | 56* | -3 | 3 | 0 | -9
CN(C)Cc1c(O)ccc2ccccc12 | -6 | -1 | -22 | 16 | 2 | -2 | x
CCOC(=O)C1=C(c2ccccc2)N=c2sc(=Cc3cc(OC)c(OC)c(OC)c3)c(=O)n2C1c1cccs1 (stereo not drawn) | x | 7 | 0 | 13 | 8 | -5 | x
COc1cc(NC(=O)Nc2nc(C(N)Cc3ccc(C(F)(F)F)cc3)cs2)cc(OC)c1OC (stereo not drawn) | x | -1 | 44* | 33 | -14 | -21 | 39*
Cc1nc(C)c(-c2ccnc(/N=C/NO)n2)s1 | 1 | 3 | -2 | 0 | 0 | -2 | x
CN(CCO)c1cccc2c1S(=O)(=O)N(Cc1cn(Cc3ccc(Cl)cc3)nn1)Cc1ccccc1O2 | x | -2 | 4 | 4 | x | 1 | x
CNC(=O)[C@@H]1CC=C[C@@H]2CCN(c3ccccc3)C(=O)[C@@H]21 | x | 0 | 2 | x | x | -4 | x
COc1ccc2c(c1)c(C)cc[n+]2Cc1ccccc1 | 7 | 0 | 2 | 6 | 2 | 6 | x
CCC(C)C(=O)Nc1nc(C)c(-c2csc(Nc3cc(OC)ccc3OC)n2)s1 (stereo not drawn) | 15 | 3 | 38* | 22 | -1 | 13 | 62*
COc1ccc(CN2CCC(N3CC(C)OC(C)C3)CC2)c(OC)c1OC (stereo not drawn) | 12 | 2 | 32* | -9 | -7 | 3 | 11
COc1cc(Cl)ccc1OCc1cc(C(=O)N2C[C@]3(C)C[C@H]2CC(C)(C)C3)no1 | -24 | 1 | 32* | -4 | 7 | -7 | 27
N=C1c2c(cc(=O)n3c2[nH]c2ccccc23)CN1CCN1CCOCC1 | 26 | 6 | 31* | 15 | -2 | 13 | 13
Nc1ccc2ccc(N)cc2c1 | x | 1 | 35* | 9 | -4 | 8 | 1
CCn1cc(C(=O)OC)c(=O)c2cc(S(=O)(=O)N(C)C3CCCCC3)ccc21 | 3 | 1 | 1 | -5 | -1 | -3 | x
Cc1c(OCC(=O)N[C@@H](Cc2ccccc2)C(=O)O)ccc2c1oc(=O)c1ccccc12 | -4 | 2 | 2 | 28 | 8 | -3 | x
CC(=O)OCCN(C)c1cc(SC(C)C)c2nonc2c1[N+](=O)[O-] | 0 | 6 | 1 | -1 | 4 | -2 | x
O=C(NNC(=O)c1nc2ccccc2[nH]1)OCc1ccccc1 | 3 | -2 | 36* | -1 | 0 | 5 | 13
COc1ccc(-c2c(C(=O)c3ccc(Br)cc3)[nH]c(N)c2C(=O)NCCc2c[nH]c3ccccc23)cc1OC | x | 1 | 33* | 12 | 3 | 8 | 24
